T cell HTS – T cell immune modulators affecting CD8 T cell-vesicle binding; response (vesicle binding), % at 7 µM; 2C CD8+ T cell-vesicle binding, flow cytometry; hits give low values; AID 2052; 0.068% of 330,000 active;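 active means response, share of CD8 T cells binding vesicles, and their 90th percentile fluorescence all below set limits, cut at about 80% in these data, passing the limit was not always enough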;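 further: values below 100% mean blocked vesicle binding to the CD8+ T cells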
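Incubation: binding step 1.5 h, 37 °C, antibody labelling 20 min, ice; system: murine 2C transgenic CD8+ T lymphocytes; technique: cytometric PE anti-B7-1 and Alexa647 anti-CD8 signals after 1% paraformaldehyde fixation; also added: QL9-charged Drosophila Ld/ICAM-1/B7-1 vesicles; control set: naked versus QL9-loaded vesicles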
MIN6 prolif – MIN6 beta-cell proliferation induction; proliferation, % at 10 µM; MIN6 cells proliferation, ATPlite luminescence, 48 h; cells starved in 0.2% serum; 100% = growth in 10% serum; 0.29% of 330,000 active;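 active means compounds whose signal lies at least 3.5 SD above the mean of all wells on their plate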;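 further: 0% = DMSO-treated cells in low-serum medium and 100% = 10% serum control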
V-ATPase pHluor – yeast V-ATPase proton transport regulation by pHLuorin; S. cerevisiae, pHLuorin cytosolic pH fluorescence; response, % at 10 µM; 0.37% of 350,000 active; AID 504577; in the data active means response mostly above about 7.3%, no sharp cut-off; inactive means mostly below about 5.4%; further: actives read high
Rce1 inhib – yeast Ras-converting enzyme inhibition; Q03530; yeast membranes, quenched prenylated peptide cleavage fluorescence; calls only; 0.27% of 290,000 active; AID 2563;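 active means fall in fluorescence gain of 50% or more versus controls, with final raw signal at or below 3038400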;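 further: plate controls were neutral control wells for no effect and wells lacking membranes for full effect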
Target sequence (Q03530 whole entry, looked up): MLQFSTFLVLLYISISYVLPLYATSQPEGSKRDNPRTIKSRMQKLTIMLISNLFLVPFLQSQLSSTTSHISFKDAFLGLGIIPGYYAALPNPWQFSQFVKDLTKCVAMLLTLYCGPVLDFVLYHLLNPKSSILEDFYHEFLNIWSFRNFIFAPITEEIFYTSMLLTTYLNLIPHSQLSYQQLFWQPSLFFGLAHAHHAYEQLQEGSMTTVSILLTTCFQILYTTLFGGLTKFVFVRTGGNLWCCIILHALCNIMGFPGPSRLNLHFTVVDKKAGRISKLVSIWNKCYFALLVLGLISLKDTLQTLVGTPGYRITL
CR mimetic SO – lowers age-related superoxide in aged yeast cells | S. cerevisiae aged cells, superoxide DHE fluorescence; hits give low values | superoxide response (% of plate mean), % at 10 µM | 0.18% of 330,000 active | AID 2690;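 active means superoxide response under a set limit, about three screen SD below normal, cut at about 65% in these data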;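 further: yeast aged for seven days with compound at 30 °C before DHE staining; 100% = average MFI of all compound-treated wells on the plate with controls excluded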
KLK7 zymogen act – proKLK7 (human) activation, primary screen; activation, % at 7 µM; purified proKLK7, EDANS-DABCYL substrate fluorescence; 100% is mature enzyme control, 0% vehicle; P49862; 0.9% of 370,000 active;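 active means activation above the mean of all tested compounds plus 3 SD, computed per campaign excluding outliers beyond control limits, cut at about 13% in these data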
KLK7 act conf – confirmation of human kallikrein-7 zymogen activators; shares compounds with KLK7 zymogen act; purified proKLK7, EDANS-DABCYL substrate fluorescence; scaled: vehicle 0, mature enzyme 100; activation, % at 7 µM; 68% of 3,200 active;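 active means activation, as change over the incubation, above the mean of all tested compounds plus 3 SD, cut at about 13% in these data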
EDANS-DABCYL int – optically interferes with EDANS-DABCYL signal, flagging KLK7 hits. shares compounds with KLK7 zymogen act. EDANS-DABCYL substrate fluorescence interference, no enzyme, 4 h; solvent 0%, active enzyme control 100%. activation, % at 7 µM. 80% of 3,200 active;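 active means activation above the all-compound mean plus 3 SD, ignoring values outside control-based bounds, cut at about 4.8% in these data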;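 further: value is the 4 h activation minus the activation read at time zero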
* hit, by the source's call; i = inactive; u = inconclusive; x = no result shown. Most compounds without a hit are left out; they make up all but 1.9% or so of the library.

SMILES	T cell HTS	MIN6 prolif	V-ATPase pHluor	Rce1 inhib	CR mimetic SO	KLK7 zymogen act	KLK7 act conf	EDANS-DABCYL int
O=C(NCc1ccccc1Cl)c1cc2c(s1)CS(=O)(=O)C2	295	0	1	i	92	-1	x	x
COc1ccccc1NC(=O)Nc1cc(C(C)(C)C)nn1C	57	-3	2	i	100	1	x	x
O=C(NCC1CCCO1)c1nn2c(C(F)(F)F)cc(-c3cc(Br)cs3)nc2c1Br (stereo unspecified)	174	0	2	i	104	0	x	x
O=C(Cn1cnc2c(NCc3ccccc3)ncnc21)NCCc1cc2ccccc2[nH]1	x	x	-1	x	98	-1	x	x
Fc1ccc(Oc2cnns2)cc1	156	0	0	i	90	0	x	x
COc1ccccc1-c1c(C)oc2c(CN3CCOCC3)c(O)ccc2c1=O	226	-3	3	u	94	66*	69*	79*
CC1(C)CC(=O)c2cc(OCC(=O)NCCCN3CCN(c4ccccc4F)CC3)ccc2O1	267	-3	-1	i	94	18*	17*	21*
CCN(CC)C(=O)[C@H]1C[C@H](CC(=O)NCc2ccc(OC)c(OC)c2)C(=O)N2CCc3c([nH]c4cc(-c5ccco5)ccc34)[C@]12C	x	x	1	x	111	141*	68*	76*
O=C(c1ccco1)N1CCN(C(=O)c2cnn3c(C(F)(F)F)cc(-c4cccs4)nc23)CC1	i	-1	-1	i	91	25*	-4	1
CCN(CC)C(=O)[C@H]1C[C@H](CC(=O)NCCCN(C)C)C(=O)N2CCc3c([nH]c4cc(-c5ccco5)ccc34)[C@]12C	x	x	-3	x	96	90*	73*	84*
C[C@H](c1ccccc1)N1C[C@@H](COCc2ccccc2)Oc2cccc(F)c2S1(=O)=O	x	x	x	x	x	0	x	x
O=c1[nH]c2ccccc2nc1-c1cccs1	243	1	-5	i	109	32*	32*	43*
CC1CCCCC1NC(=O)COC(=O)CN1C(=O)c2ccccc2C1=O (stereo unspecified)	227	0	0	x	84	1	x	x
CC(=O)c1ccc(-c2cccs2)s1	i	0	2	i	103	63*	63*	69*
Nc1[nH]c(C(=O)c2ccc(Br)cc2)c(-c2ccc3ccccc3c2)c1C(=O)NCCc1c[nH]c2ccccc12	x	x	x	x	x	0	x	x
CCOc1ccc(/C(O)=C2/C(=O)C(=O)N(c3ccccn3)C2c2ccc(C)cc2)c(C)c1 (stereo unspecified)	845	-2	2	i	88	17*	32*	32*
N#CC1=C(N)C(C#N)(C#N)[C@H](c2ccoc2)[C@H]2CN(Cc3ccccc3)CC=C12	427	-3	2	i	116	13*	2	3
COc1ccc(-c2oc3c(c2C#CC(C)(C)O)C(OC)CCC3)cc1 (stereo unspecified)	x	x	x	x	x	23*	-15	-22
CC(C)c1ccc2[nH]c3c(c2c1)CCCC3=O	604	2	11	i	110	14*	-5	-3
COc1ccc(-c2cc(C(=O)Nc3ccccc3SC)no2)cc1	760	-2	0	x	115	-1	x	x
COC(=O)[C@H](CC(C)C)N(Cc1cn(CC2CCCCC2)nn1)S(=O)(=O)c1ccc(F)cc1Br	x	x	x	x	x	1	x	x
Nc1ccc(-n2nc3ccccc3n2)cc1	354	-2	2	i	105	0	x	x
CCOc1ccc2nc(N3CCOCC3)nc(C)c2c1	134	-4	2	i	94	21*	-21	-32
O=C(NC1CCCCN(Cc2cccc(Cl)c2)C1=O)C1CCCCC1 (stereo unspecified)	x	x	x	x	x	0	x	x
CCOc1ccccc1C1C2=C(COC2=O)Nc2cc3c(cc21)OCO3 (stereo unspecified)	518	-6	-1	i	93	16*	-20	-19
COc1ccc(-c2ccc(C#N)c(SCC(=O)NC3CC3)n2)cc1OC	337	-2	0	i	106	17*	4	2

Screening results as filed in PubChem BioAssay.
